ChEMBL document CHEMBL1130336, “Polyanion inhibitors of human immunodeficiency virus and other viruses. 6. Micelle-like anti-HIV polyanionic compounds based on a carbohydrate core” (J Med Chem, 1997)

What was measured:
[1] = test system: Vero; test: Concentration required to reduce Junin virus-inducted cytopathicity by 50% (Vero cells); format: functional, cell-based; conditions: Chlorocebus sabaeus
[2] = test system: MT4; test: Concentration required to inhibit human immunodeficiency virus-2 induced cytopathicity in MT-4 cells by 50%; format: functional, cell-based
Outline: (§1)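 MT-4 cells infected with HIV-1 (strain HTLV-III_B/LAI) or HIV-2 (strain LAV_ROD). The end point is 50% inhibition of virus-induced cytopathicity.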

[3] = test system: HeLa; test: Concentration required to reduce Coxsackie virus-inducted cytopathicity by 50% (HeLa cells); format: functional, cell-based; conditions: Homo sapiens
[4] = test system: CEM-4; test: Concentration required to reduce the viability of uninfected CEM-4 cells by 50%; format: functional; conditions: Homo sapiens
Outline: (§2)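 Cytotoxicity in uninfected CEM-4 or MT-4 cells, measured as inhibition of cell growth. The value is the concentration that lowers viability by 50%.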

[5] = test system: Vaccinia virus; test: Concentration required to reduce vaccinia virus-inducted cytopathicity by 50% (E6SM cells); format: functional, organism-based, Orthopoxvirus vaccinia
[6] = test system: Vero; test: Concentration required to reduce sindbis virus-inducted cytopathicity by 50% (Vero cells); format: functional, cell-based; conditions: Chlorocebus sabaeus
[7] = test system: HEL; test: Concentration required to reduce human cytomegalo virus(Davis) inducted cytopathicity by 50% (HEL cells); format: functional, cell-based
Outline: (§3)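 Virus was added in the presence of compound, and the cells were incubated until cytopathic effect was scored. The value is the concentration that reduces virus-induced CPE by 50%.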

[8] = test system: E6SM; test: Concentration required to reduce herpes simplex virus-1TK (F) inducted cytopathicity by 50% (E6SM cells); format: functional, cell-based; conditions: Homo sapiens; outline: as §3
[9] = test system: E6SM; test: Concentration required to cause a microscopically detectable alteration of normal E6SM cell morphology; format: functional, cell-based; conditions: Homo sapiens, read-out: IC50
Outline: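 Minimum cytotoxic concentration, read microscopically as the level that causes a detectable alteration of normal cell morphology.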

[10] = test system: Vero; test: Concentration required to reduce parainfluenza-3 virus-inducted cytopathicity by 50% (Vero cells); format: functional, cell-based; conditions: Chlorocebus sabaeus
[11] = test system: MT4; test: Concentration required to inhibit human immunodeficiency virus-1 induced cytopathicity in MT-4 cells by 50%; format: functional, cell-based; outline: as §1
[12] = test system: HeLa; test: Concentration required to reduce vesicular stomatitis virus-inducted cytopathicity by 50% (HeLa cells); format: functional, cell-based; conditions: Homo sapiens
[13] = test system: Human immunodeficiency virus 1; test: Concentration required to inhibit by 50% human immunodeficiency virus-1 induced syncytium formation upon coculturing persistently HIV-infected HUT-78 cells with MOLT-4 cells; format: functional, organism-based; conditions: Human immunodeficiency virus 1, MOLT-4
Outline: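 MOLT-4 (clone 8) cells at 1 × 10^6 cells/mL, cocultured with an equal number of persistently infected HUT-78/HIV-1 or HUT-78/HIV-2 cells across a range of compound concentrations. Giant cells were counted under the microscope after 24 h of cocultivation. The value is the concentration giving 50% inhibition of syncytium formation.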

[14] = test system: Vero; test: Concentration required to reduce Coxsackie virus-inducted cytopathicity by 50% (Vero cells); format: functional, cell-based; conditions: Chlorocebus sabaeus
[15] = test system: E6SM; test: Concentration required to reduce herpes simplex virus-2(196) inducted cytopathicity by 50% (E6SM cells); format: functional, cell-based; conditions: Homo sapiens; outline: as §3
[16] = test system: E6SM; test: Concentration required to reduce herpes simplex virus-2(G) inducted cytopathicity by 50% (E6SM cells); format: functional, cell-based; conditions: Homo sapiens; outline: as §3
[17] = test system: E6SM; test: Concentration required to reduce herpes simplex virus-1TK (KOS) inducted cytopathicity by 50% (E6SM cells); format: functional, cell-based; conditions: Homo sapiens; outline: as §3
[18] = test system: E6SM; test: Concentration required to reduce herpes simplex virus-1TK (VMW1837) inducted cytopathicity by 50% (E6SM cells); format: functional, cell-based; conditions: Homo sapiens; outline: as §3
[19] = test system: Vero; test: Concentration required to reduce Tacaribe virus-inducted cytopathicity by 50% (Vero cells); format: functional, cell-based; conditions: Chlorocebus sabaeus
[20] = test system: CEM-4; test: Inhibitory concentration required to inhibit HIV-induced cytopathicity in CEM-4 cells by 50%; format: functional, cell-based; conditions: Homo sapiens
Outline: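 CEM-4 cells infected with HIV-1 (strain HTLV-III_B/LAI). The end point is 50% inhibition of HIV-induced cytopathicity.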

[21] = test system: MT4; test: Concentration required to reduce the viability of uninfected MT-4 cells by 50%; format: functional; conditions: Homo sapiens; outline: as §2
[22] = test system: E6SM; test: Concentration required to reduce herpes simplex virus-2(Lyons) inducted cytopathicity by 50% (E6SM cells); format: functional, cell-based; conditions: Homo sapiens; outline: as §3
[23] = test system: Vero; test: Concentration required to cause a microscopically detectable alteration of normal Vero cell morphology; format: functional, cell-based; conditions: Chlorocebus sabaeus
[24] = test system: Vero; test: Concentration required to reduce reovirus-1 inducted cytopathicity by 50% (Vero cells); format: functional, cell-based; conditions: Chlorocebus sabaeus
[25] = test system: E6SM; test: Concentration required to reduce herpes simplex virus-1TK (McIntyre) inducted cytopathicity by 50% (E6SM cells); format: functional, cell-based; conditions: Homo sapiens; outline: as §3
[26] = test system: HEL; test: Concentration required to inhibit HEL cell growth by 50%; format: functional, cell-based; conditions: Homo sapiens
[27] = test system: E6SM; test: Concentration required to reduce herpes simplex virus-1TK( B2006) inducted cytopathicity by 50% (E6SM cells); format: functional, cell-based; conditions: Homo sapiens; outline: as §3
[28] = test system: Vero; test: Concentration required to reduce forest virus-inducted cytopathicity by 50% (Vero cells); format: functional, cell-based; conditions: Chlorocebus sabaeus
[29] = test system: HeLa; test: Concentration required to reduce polio-1 virus-inducted cytopathicity by 50% (HeLa cells); format: functional, cell-based; conditions: Homo sapiens
[30] = test system: HEL; test: Concentration required to reduce human cytomegalo virus(AD-169) inducted cytopathicity by 50% (HEL cells); format: functional, cell-based; outline: as §3
[31] = test system: HeLa; test: Concentration required to cause a microscopically detectable alteration of normal Hela cell morphology; format: functional, cell-based; conditions: Homo sapiens
[32] = test system: Human immunodeficiency virus 2; test: Concentration required to inhibit by 50% human immunodeficiency virus-2 induced syncytium formation upon coculturing persistently HIV-infected HUT-78 cells with MOLT-4 cells; conditions: HUT-78, MOLT-4

Compound | IC50 [1] [µM] | IC50 [2] [µM] | IC50 [3] [µM] | IC50 [6] [µM] | IC50 [7] [µM] | minimum cytotoxic concentration [9] [µM] | IC50 [10] [µM] | IC50 [12] [µM] | IC50 [13] [µM] | IC50 [14] [µM] | IC50 [16] [µM] | IC50 [17] [µM] | IC50 [18] [µM] | IC50 [19] [µM] | CC50 [21] [µM] | IC50 [23] [µM] | IC50 [24] [µM] | IC50 [26] [µM] | IC50 [27] [µM] | IC50 [30] [µM] | also measured
O=C(O)CC(SCCCOC[C@H]1O[C@@H](OCCCSC(CC(=O)O)C(=O)O)[C@H](OCCCSC(CC(=O)O)C(=O)O)[C@@H](OCCCSC(CC(=O)O)C(=O)O)[C@@H]1OCCCSC(CC(=O)O)C(=O)O)C(=O)O (stereo partly specified) | > 37 | > 185 | > 148 | > 148 | > 37 | > 296 | > 148 | > 148 | > 185 | > 148 | > 296 | > 296 | > 296 | > 37 | > 185 | > 148 | > 148 | > 37 | > 296 | > 37 | CC50 [4]: > 74 µM; IC50 ([5]; Orthopoxvirus vaccinia, E6SM): > 296 µM; IC50 [8]: > 296 µM; IC50 [11]: 85900 nM; IC50 [15]: > 296 µM; IC50 [20]: > 74 µM; IC50 [22]: > 296 µM; IC50 [25]: > 296 µM; IC50 [28]: > 148 µM; IC50 [29]: > 148 µM
O=S(=O)(O)CCSCCCOC[C@H]1O[C@@H](OCCCSCCS(=O)(=O)O)[C@H](OCCCSCCS(=O)(=O)O)[C@@H](OCCCSCCS(=O)(=O)O)[C@@H]1OCCCSCCS(=O)(=O)O | > 42 | > 208 | > 167 | > 167 | > 333 | > 333 | > 167 | > 167 | > 208 | > 167 | > 333 | > 333 | > 333 | > 42 | > 208 | > 167 | > 167 | > 42 | > 333 | > 42 | CC50 [4]: > 83.3 µM; IC50 ([5]; e6sm): > 167 µM; IC50 [8]: > 333 µM; IC50 [15]: > 333 µM; IC50 [20]: > 83.3 µM; IC50 [22]: > 42 µM; IC50 [25]: > 333 µM; IC50 [31]: > 167 µM; IC50 [28]: > 167 µM; IC50 [29]: > 167 µM; IC50 [32]: > 208 µM
O=C(O)CC(SCCCOC[C@H]1O[C@@H](O[C@H]2[C@H](OCCCSC(CC(=O)O)C(=O)O)[C@@H](OCCCSC(CC(=O)O)C(=O)O)C(OCCCSC(CC(=O)O)C(=O)O)O[C@@H]2COCCCSC(CC(=O)O)C(=O)O)[C@H](OCCCSC(CC(=O)O)C(=O)O)[C@@H](OCCCSC(CC(=O)O)C(=O)O)[C@@H]1OCCCSC(CC(=O)O)C(=O)O)C(=O)O (stereo partly specified) | > 22 | 4.17 | > 181 | > 181 | 0.4 | > 181 | > 181 | > 181 | 1.8 | > 181 | > 45 | > 181 | > 181 | > 22 | > 56.4 | > 181 | > 181 | > 22 | 45 | 1.4 | IC50 ([5]; Orthopoxvirus vaccinia, E6SM): > 181 µM; IC50 [11]: 40 nM; IC50 [31]: > 181 µM; IC50 [32]: 54.2 µM
O=C(O)CCSCCCOC[C@H]1O[C@@H](OCCCSCCC(=O)O)[C@H](OCCCSCCC(=O)O)[C@@H](OCCCSCCC(=O)O)[C@@H]1OCCCSCCC(=O)O |  |  |  |  |  |  |  |  |  |  |  |  |  |  |  |  |  |  |  |  | CC50 [4]: > 98 µM; IC50 [20]: > 98 µM
O=C(O)CC(SCCCOC[C@H]1O[C@@H](O[C@H]2[C@H](OCCCSC(CC(=O)O)C(=O)O)[C@@H](OCCCSC(CC(=O)O)C(=O)O)[C@@H](OCCCSC(CC(=O)O)C(=O)O)O[C@@H]2COCCCSC(CC(=O)O)C(=O)O)[C@H](OCCCSC(CC(=O)O)C(=O)O)[C@@H](OCCCSC(CC(=O)O)C(=O)O)[C@@H]1OCCCSC(CC(=O)O)C(=O)O)C(=O)O (stereo partly specified) | > 22 | 4.47 | > 181 | > 181 | 3.6 | > 181 | > 181 | > 181 | 3.61 | > 181 | 136 | 136 | > 181 | > 22 | > 56.4 | > 181 | > 181 | > 22 | 68 | 6.3 | IC50 ([5]; Orthopoxvirus vaccinia, E6SM): > 181 µM; IC50 [11]: 370 nM; IC50 [31]: > 181 µM; IC50 [32]: 54.2 µM
